Test results as given in PMC11252922 (Proceedings of the National Academy of Sciences of the …, 2024).
Residue numbers refer to the chain shown, from its start. Where no end group is shown, it is not given here. The star is where a group is joined. Cbz = O=C(OCc1ccccc1)*

Experiments:
human TG2 = target: T1, human TG2 (Homo sapiens, UniProt P21980); assay: kinetic analysis of irreversible inhibitors using 1 as the TG2 substrate; assay type: biochemical; settings: KM of substrate 1 used in the inhibitor analysis (Fig. 1D legend)
T1 sequence (P21980 1-687): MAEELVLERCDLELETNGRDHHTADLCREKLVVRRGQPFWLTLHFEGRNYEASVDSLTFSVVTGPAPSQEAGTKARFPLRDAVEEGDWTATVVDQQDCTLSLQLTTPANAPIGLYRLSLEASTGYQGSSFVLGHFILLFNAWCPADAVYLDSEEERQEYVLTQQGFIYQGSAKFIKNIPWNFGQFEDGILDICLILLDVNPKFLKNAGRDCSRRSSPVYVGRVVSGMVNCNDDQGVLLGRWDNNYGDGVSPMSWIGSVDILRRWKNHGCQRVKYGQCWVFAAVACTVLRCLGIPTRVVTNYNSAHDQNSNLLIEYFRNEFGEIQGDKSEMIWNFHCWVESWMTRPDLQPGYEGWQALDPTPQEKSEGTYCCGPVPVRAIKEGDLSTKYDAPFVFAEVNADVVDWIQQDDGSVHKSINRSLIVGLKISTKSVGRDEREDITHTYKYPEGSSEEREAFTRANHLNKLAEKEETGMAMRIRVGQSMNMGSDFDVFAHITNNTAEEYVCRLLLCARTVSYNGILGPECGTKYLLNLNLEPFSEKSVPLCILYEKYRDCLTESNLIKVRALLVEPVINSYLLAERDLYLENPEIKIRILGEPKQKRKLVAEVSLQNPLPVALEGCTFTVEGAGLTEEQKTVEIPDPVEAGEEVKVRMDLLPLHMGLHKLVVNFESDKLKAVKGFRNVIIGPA
Summary of the method: (§1)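 N-terminally His-tagged human TG2, wild type or site-directed mutant, was expressed in E. coli BAP1 and purified by Ni-NTA, anion exchange and size exclusion. Steady-state deamidation was assayed at 1 μM enzyme with varying Gln-peptide substrate concentrations. Released NH4+ was coupled to glutamate dehydrogenase with 10 mM α-ketoglutarate and 500 μM NADH in 200 mM MOPS. Ca2+ was 5 mM unless otherwise varied.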

TG2 S3-2 Mut (E329A) = target: T2, TG2 S3-2 Mut (E329A) (Homo sapiens, UniProt P21980, E329A); assay: steady-state kinetic analysis with S3-2 mutant; assay type: biochemical; settings: S3-2 (E329A) mutant, result in words
T2 sequence (P21980 1-687 E329A): T1 sequence (P21980 1-687) with E329A
Summary of the method: as §1

Km (human TG2) [µM]	catalytic activity of S3-2 mutant against the substrate (TG2 S3-2 Mut (E329A))	Substance
175	barely detectable	AcPQLPF [Compound 1]
	negligible	Cbz-Gln-Gly [ZQG, reference compound]
